Converted amounts (≈) assume the structure as drawn.

The target of one assay is MRSA PK (Staphylococcus aureus, UniProt Q6GG09). The assay can be described thus: MRSA PK enzyme inhibition assay. The assay is classed as biochemical, methicillin-resistant Staphylococcus aureus. The following applies: for fold more potent than 33c: MRSA PK inhibition relative to 33c; for fold decrease in activity compared to 10a: MRSA PK inhibition relative to 10a. In short, it runs like this: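 His-tagged recombinant MRSA pyruvate kinase construct, prepared as in earlier work. […] IC50 was calculated from a triplicate 15-point titration. Where no IC50 was obtained, % inhibition at the highest concentration tested was reported.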
Sequence of MRSA PK (Q6GG09 whole entry): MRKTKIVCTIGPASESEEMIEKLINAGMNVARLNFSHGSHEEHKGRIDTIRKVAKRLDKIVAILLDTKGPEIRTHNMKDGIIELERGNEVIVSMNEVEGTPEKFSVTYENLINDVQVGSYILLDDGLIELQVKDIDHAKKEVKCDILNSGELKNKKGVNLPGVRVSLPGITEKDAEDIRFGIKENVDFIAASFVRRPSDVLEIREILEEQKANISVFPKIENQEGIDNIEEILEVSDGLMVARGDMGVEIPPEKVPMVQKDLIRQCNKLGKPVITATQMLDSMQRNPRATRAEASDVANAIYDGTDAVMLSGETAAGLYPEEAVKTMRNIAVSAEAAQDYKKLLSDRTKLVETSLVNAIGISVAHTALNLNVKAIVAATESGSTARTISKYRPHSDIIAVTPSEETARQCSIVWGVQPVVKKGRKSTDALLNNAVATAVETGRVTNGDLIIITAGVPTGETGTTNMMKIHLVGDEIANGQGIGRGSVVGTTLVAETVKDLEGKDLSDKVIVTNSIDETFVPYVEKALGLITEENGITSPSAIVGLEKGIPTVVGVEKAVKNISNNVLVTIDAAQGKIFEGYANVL

The subject of a further assay is S. aureus ATCC 29213. The assay can be described thus: In vitro susceptibility testing. It counts as cell-based, Staphylococcus aureus.
The subject of another assay is S. aureus (ATCC29213). The assay can be described thus: MIC in absence and presence of efflux inhibitor verapamil. It counts as cell-based, Staphylococcus aureus.
Assay [1] has as its system S. aureus LAC Δpyk::Erm^R. The experiment in a line: Bacterial killing assay, PK-deficient mutant. It counts as cell-based, Staphylococcus aureus. The following applies: 1.6 μM.
The test system of another assay is Wild-type S. aureus LAC. The experiment in a line: Bacterial killing assay, wild type. The assay is classed as cell-based, Staphylococcus aureus. Conditions: 1.6 μM, aerobic growth in BHI.
In a further assay the test system is MRSA strain MW2 (USA400). The assay can be described thus: In vitro susceptibility testing. It counts as cell-based, methicillin-resistant Staphylococcus aureus. Conditions: CAMHB.
The mark [2] stands for this setting: Staphylococcus aureus, ATCC29213.
Where [3] appears, read: Staphylococcus aureus, ATCC29213, absence of verapamil.

In general, IC50 refers to the concentration that inhibits the measured activity by half. A high value points to a need for much substance. For “2-(4-(1H-Indol-2-yl)-3-nitrophenyl)-6-bromo-1H-indole [33d]”, at MRSA PK, the “fold more potent than 33c” value is given as 2–3 fold. For the same molecule, the “% Inhibition of MRSA PK” value on MRSA PK (at 10 μM (Table 4)) was found to be 86.2%. The molecule further yielded an IC50 on MRSA PK (triplicate 15-point titration) of 1.8 nM.
Regarding “5′,6-Dibromo-1-methyl-1H,2′H-2,2′-biindole [12b]”, the “% inhibition at the highest concentration tested” value on MRSA PK (@ 10 μM) was determined as 25% @ 10 μM.
By MIC is commonly meant the lowest concentration that inhibits growth of the organism. `Brc1ccc2cc(-c3cc4ccc(Br)cc4[nH]3)[nH]c2c1` [10b, 6,6′-Dibromo-1H,1′H-2,2′-biindole]: the MIC is 16 mg/L (≈ 41 µM) in the assay on S. aureus ATCC 29213 (setting [2]) and 16 mg/L with S. aureus (ATCC29213) (setting [3]).
Molecule `Brc1ccc2[nH]c(-c3cc4ccc(Br)cc4[nH]3)cc2c1` [10c, 5,6-Bibromo-1H,1′H-2,2′-biiindole] returned an MIC against S. aureus ATCC 29213 (setting [2]) of 0.3 mg/L (≈ 0.769 µM).
On to `Clc1ccc2[nH]c(-c3cc4ccc(Br)cc4[nH]3)cc2c1` [10d, 6′-Bromo-5-chloro-1H,1′H-2,2′-biindole], for which the results for the bactericidal effect result (in assay [1] (TSB without glucose + 1% sodium pyruvate (TSB-G+P)); in assay [1] (aerobic growth in BHI); in the assay on Wild-type S. aureus LAC) were “unable to kill”, “merely acted statically” and “highly bactericidal”, respectively. Moreover, in the assay with S. aureus ATCC 29213 (setting [2]), the MIC worked out at 0.3 mg/L (≈ 0.868 µM).
`Fc1ccc2[nH]c(-c3cc4ccc(Br)cc4[nH]3)cc2c1` [10e, 6′-Bromo-5-fluoro-1H,1′H-2,2′-biindole] yielded an MIC with S. aureus ATCC 29213 (setting [2]) of 0.3 mg/L (≈ 0.911 µM).
As for `Brc1ccc2[nH]c(-c3cc4cc(Br)ccc4[nH]3)cc2c1` [10i, 5,5′-Bibromo-1H,1′H-2,2′-biindole], the MIC against S. aureus ATCC 29213 (setting [2]) is over 64 mg/L.
As to `Brc1cc2cc(-c3cc4cc(Br)c(Br)cc4[nH]3)[nH]c2cc1Br` [10l, 5,5′,6,6′-Tetrabromo-1H,1′H-2,2′-biindole], the MIC with S. aureus ATCC 29213 (setting [2]), against S. aureus ATCC 29213 (minimum concentration to give >98% inhibition of growth) and with S. aureus (ATCC29213) (setting [3]) was over 64 mg/L throughout. Also, the “shift of MIC by verapamil” value in the assay on S. aureus (ATCC29213) (absence vs presence of verapamil (200 mg/L)) is recorded as “at least fourfold”.
Take `Brc1ccc2cc(-c3nc4ccccc4s3)[nH]c2c1` [22a, 2-(6-Bromo-1H-indol-2-yl)benzo[d]thiazole]: the “fold decrease in activity compared to 10a” value on MRSA PK is given as 5–8 fold.
Turning to `Brc1ccc2cc(-c3cc4ccccc4o3)[nH]c2c1` [22b, 2-(Benzofuran-2-yl)-6-bromo-1H-indole], on MRSA PK, the “fold decrease in activity compared to 10a” value was 5–8 fold.
For `COc1cc(-c2cc3ccccc3[nH]2)ccc1-c1cc2ccc(Br)cc2[nH]1` [33e, 2-(4-(1H-Indol-2-yl)-2-methoxyphenyl)-6-bromo-1H-indole], the “fold more potent than 33c” value on MRSA PK was 2–3 fold.
With `CN[C@H](CC(C)C)C(=O)N[C@H]1C(=O)N[C@@H](CC(N)=O)C(=O)N[C@H]2C(=O)N[C@H]3C(=O)N[C@H](C(=O)N[C@H](C(=O)O)c4cc(O)cc(O)c4-c4cc3ccc4O)[C@H](O)c3ccc(c(Cl)c3)Oc3cc2cc(c3O[C@@H]2O[C@H](CO)[C@@H](O)[C@H](O)[C@H]2O[C@H]2C[C@](C)(N)[C@H](O)[C@H](C)O2)Oc2ccc(cc2Cl)[C@H]1O` [vancomycin, reference compound], the MIC in the assay on MRSA strain MW2 (USA400) stood at 2 mg/L (≈ 1.38 µM); in the assay on S. aureus (ATCC29213) (setting [2]) it was 2 mg/L; in the assay on S. aureus (ATCC29213) (presence of verapamil (200 mg/L)), 2 mg/L.

These data come from PMC6108325 (Bioorganic & medicinal chemistry, 2014).
